Laboratory results from ChEMBL document CHEMBL1121566, “Synthesis and aldose reductase inhibitory activity of 7-sulfamoylxanthone-2-carboxylic acids” (J Med Chem, 1980).
The source made the active and inactive calls. The rule behind the calls is not given here.

Columns and labels:
[1] = target: Aldo-keto reductase family 1 member B1 (Oryctolagus cuniculus) (UniProt P15122); experiment: Antiallergic agent with Aldose reductase Inhibitory Activity at 10E-5 M concentration
How it was run: (§1)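 Enzyme was from frozen rabbit lenses, homogenized in water and spun at 10000g. The 50–75% ammonium sulfate fraction was dissolved in 0.05 M NaCl. The assay used 0.067 M phosphate pH 6.0 and 2 × 10^-5 M NADPH, and was started with 5 × 10^-4 M D,L-glyceraldehyde (final). NADPH loss was followed at 340 nm for 2 min at 37 °C. Inhibitors were dissolved in minimal 0.1 N NaOH and diluted with water.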

[2] = target: Aldo-keto reductase family 1 member B1 (Oryctolagus cuniculus) (UniProt P15122); experiment: Antiallergic agent with Aldose reductase Inhibitory Activity at 10E-6 M concentration; how it was run: as §1
[3] = target: Aldo-keto reductase family 1 member B1 (Oryctolagus cuniculus) (UniProt P15122); experiment: Percent inhibition of rabbit lens aldose reductase in vitro at 10E-4 M concentration; how it was run: as §1
[4] = system: Aldose reductase (Oryctolagus cuniculus); experiment: In vitro inhibitory activity towards rabbit lens aldose reductase; Active

Structure (SMILES)	inhibition [1] [%]	inhibition [2] [%]	inhibition [3] [%]	inhibition [4]
O=C(O)c1ccc2oc3ccc(S(=O)(=O)CCO)cc3c(=O)c2c1	77	50	96	
O=C(O)c1ccc2oc3ccc(S(=O)(=O)O)cc3c(=O)c2c1	43	0	70	
O=C(O)c1ccc2oc3ccc(SCCO)cc3c(=O)c2c1	65	7	93	
NS(=O)(=O)c1ccc2oc3ccc(C(=O)O)cc3c(=O)c2c1	20	10	70	
CN(C)S(=O)(=O)c1ccc2oc3ccc(C(=O)O)cc3c(=O)c2c1	87	67	94	Active
O=C(O)c1ccc2oc3ccccc3c(=O)c2c1	10	0	20	
CC(O)c1ccc2oc3ccc(C(=O)O)cc3c(=O)c2c1 (stereo not given)	10	10	50	
C[S+]([O-])c1ccc2oc3ccc(C(=O)O)cc3c(=O)c2c1 (stereo not given)	20	0	63	
CC(C)N(C)S(=O)(=O)c1ccc2oc3ccc(C(=O)O)cc3c(=O)c2c1	69	17	89	
CNS(=O)(=O)c1ccc2oc3ccc(C(=O)O)cc3c(=O)c2c1	40	25	75	
COC(C)c1ccc2oc3ccc(C(=O)O)cc3c(=O)c2c1 (stereo not given)	6	0	70	
CC(C)NS(=O)(=O)c1ccc2oc3ccc(C(=O)O)cc3c(=O)c2c1	30	0	72	
O=C(O)c1ccc2oc3ccc(S(=O)(=O)N4CCCC4)cc3c(=O)c2c1	46	0	85	
COCC[S+]([O-])c1ccc2oc3ccc(C(=O)O)cc3c(=O)c2c1 (stereo not given)	12	4	65	
O=C(O)c1ccc2oc3ccc(S(=O)(=O)NCCO)cc3c(=O)c2c1	38	0	79	
CN(CCO)S(=O)(=O)c1ccc2oc3ccc(C(=O)O)cc3c(=O)c2c1	96	83	100	Active
O=c1c(O)c(-c2ccc(O)c(O)c2)oc2cc(O)cc(O)c12	52	9		
CCN(C)S(=O)(=O)c1ccc2oc3ccc(C(=O)O)cc3c(=O)c2c1	81	23	92	
CC(C)CN(C)S(=O)(=O)c1ccc2oc3ccc(C(=O)O)cc3c(=O)c2c1	75	25	95	
O=C(O)c1ccc2oc3ccc(OCC(O)CO)cc3c(=O)c2c1 (stereo not given)	46	8	88	
O=C(O)c1ccc2oc3ccc(S(=O)(=O)N4CCOCC4)cc3c(=O)c2c1	6	0	76	
O=C(O)c1ccc2oc3ccc(S(=O)(=O)N(CCO)CCO)cc3c(=O)c2c1	49	2	89	
O=C(O)c1ccc2oc3ccc([S+]([O-])CCO)cc3c(=O)c2c1 (stereo not given)	50	17	87	
